ChEMBL document CHEMBL1629579, “Correlating echinocandin MIC and kinetic inhibition of fks1 mutant glucan synthases for Candida albicans: implications for interpretive breakpoints” (Antimicrob Agents Chemother, 2009)
≈ marks a conversion by molar mass, not a printed value. Numbered stars: 1 amine (or outer) side, 2 acyl side, 3 side chain; on linkers, the order of the positions; unused ones are H or OH. Bridge positions count the residues as written; N and C are the ends. Square brackets hold non-standard residues; d marks the D form. Peptide text beside a SMILES is read from it. * marks the point of attachment. hTyr(3S-OH,4S-OH,3'-OSO3H) = N[C@H](C(=O)O)[C@H](O)[C@@H](O)c1ccc(O)c(OS(=O)(=O)O)c1; Orn(4R-OH,5R-OH) = O=C([C@H](C[C@@H](O)[C@@H](O)N[*:3])N[*:1])[*:2]; Pro(3S-OH,4S-Me) = C[C@H]1CN[C@H](C(=O)O)[C@H]1O; X1 = CCCCCOc1ccc(-c2cc(-c3ccc(C(=O)*)cc3)no2)cc1; Gln(3R-OH) = NC(=O)C[C@@H](O)[C@H](N)C(=O)O; Hyp = O=C(O)[C@@H]1C[C@@H](O)CN1

Experiments:
Candida albicans [1] = assay: Antimicrobial activity against Candida albicans SC5314 by M27-A3 method; assay type: functional
How it was run: (§1)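 Broth microdilution per CLSI M27-A3 in RPMI 1640, with and without 50% human serum, in triplicate. C. krusei ATCC 6258 and C. parapsilosis ATCC 22019 served as quality-control strains. MIC reported as arithmetic mean of three repetitions on separate days.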

Candida albicans [2] = assay: Antimicrobial activity against Candida albicans 90028 by M27-A3 method; assay type: functional; how it was run: as §1
Candida albicans [3] = assay: Antimicrobial activity against Candida albicans 1002 by M27-A3 method; assay type: functional; how it was run: as §1
Candida albicans [4] = assay: Antimicrobial activity against Candida albicans 3107 by M27-A3 method; assay type: functional
How it was run: (§2)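 Broth microdilution per CLSI M27-A3 in RPMI 1640, done in triplicate on three separate days. Each strain was tested with and without 50% human serum. C. krusei ATCC 6258 and C. parapsilosis ATCC 22019 served as QC strains. Arithmetic means are reported, and geometric means were used for comparison.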

Candida albicans [5] = assay: Antimicrobial activity against Candida albicans 3795 by M27-A3 method; assay type: functional; how it was run: as §1
Candida albicans [6] = assay: Antimicrobial activity against Candida albicans 3795 by M27-A3 method in presence of 50% human serum; assay type: functional; how it was run: as §2
Candida albicans [7] = assay: Antimicrobial activity against Candida albicans 119 harboring FKS1 T1921C mutant gene and FKS1 hotspot1 F641L mutant gene by M27-A3 method in presence of 50% human serum; assay type: functional; how it was run: as §2
Candida albicans [8] = assay: Antimicrobial activity against Candida albicans 177 harboring FKS1 T1922C mutant gene and FKS1 hotspot1 F641S mutant gene by M27-A3 method; assay type: functional; how it was run: as §2
Candida albicans [9] = assay: Antimicrobial activity against Candida albicans 177 harboring FKS1 T1922C mutant gene and FKS1 hotspot1 F641S mutant gene by M27-A3 method in presence of 50% human serum; assay type: functional; how it was run: as §2
Candida albicans [10] = assay: Antimicrobial activity against Candida albicans 2762 harboring FKS1 T1922C mutant gene and FKS1 hotspot1 F641S mutant gene by M27-A3 method in presence of 50% human serum; assay type: functional; how it was run: as §2
Candida albicans [11] = assay: Antimicrobial activity against Candida albicans 205 harboring FKS1 T1933C mutant gene and FKS1 hotspot1 S645P mutant gene by M27-A3 method; assay type: functional; how it was run: as §2
Candida albicans [12] = assay: Antimicrobial activity against Candida albicans 5415 harboring FKS1 T1933C mutant gene and FKS1 hotspot1 S645P mutant gene by M27-A3 method; assay type: functional; how it was run: as §2
Candida albicans [13] = assay: Antimicrobial activity against Candida albicans 89 harboring FKS1 C1934A mutant gene and FKS1 hotspot1 S645Y mutant gene by M27-A3 method in presence of 50% human serum; assay type: functional; how it was run: as §2
Candida albicans [14] = assay: Antimicrobial activity against Candida albicans 85 harboring FKS1 C1934T mutant gene and FKS1 hotspot1 S645F mutant gene by M27-A3 method in presence of 50% human serum; assay type: functional; how it was run: as §2
Candida albicans [15] = assay: Antimicrobial activity against Candida albicans 149 harboring FKS1 G1942T mutant gene and FKS1 hotspot1 D648Y mutant gene by M27-A3 method in presence of 50% human serum; assay type: functional; how it was run: as §2
Candida albicans [16] = assay: Antimicrobial activity against Candida albicans 122 harboring FKS1 C1946A mutant gene and FKS1 hotspot1 P649H mutant gene by M27-A3 method; assay type: functional; how it was run: as §2
Candida albicans [17] = assay: Antimicrobial activity against Candida albicans 194 harboring FKS1 C1934T/G4082R mutant gene and FKS1 hotspot1 S645F mutant gene and FKS1 hotspot2 R1361R/H mutant gene by M27-A3 method; assay type: functional; how it was run: as §2
Candida albicans [18] = assay: Antimicrobial activity against Candida albicans A15-10 harboring FKS1 T1933C mutant gene and FKS1 hotspot1 S645P mutant gene by M27-A3 method; assay type: functional; how it was run: as §2
[19] = Inhibition of Candida albicans SC5314 1,3-beta-D-glucan synthase subunit FKS1p
How it was run: (§3)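 Enzyme is product-entrapped 1,3-β-D-glucan synthase, enriched from membranes of each strain grown at 37°C with shaking in YPD broth to early stationary phase. Filtration polymerization assay uses [3H]UDPG, started by adding enzyme and run 60 min at 25°C. Echinocandins are added as serial dilutions, with 1% DMSO controls for anidulafungin. IC50 is from a variable-slope sigmoidal fit; values are triplicate arithmetic means.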

[20] = Inhibition of Candida albicans 1002 1,3-beta-D-glucan synthase subunit FKS1p
How it was run: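 Product-entrapped glucan synthase from YPD-grown cells (37°C, early stationary phase) in a filtration polymerization assay with [3H]UDPG. Echinocandin serial dilutions were added, with 1% DMSO in controls for anidulafungin. Reactions were started with enzyme, run 60 min at 25°C and stopped on ice. IC50 came from a variable-slope sigmoidal fit, in triplicate.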

[21] = Inhibition of Candida albicans 3107 1,3-beta-D-glucan synthase subunit FKS1p; how it was run: as §3
[22] = Inhibition of Candida albicans 177 1,3-beta-D-glucan synthase subunit FKS1p T1922C mutant; how it was run: as §3
[23] = Inhibition of Candida albicans 205 1,3-beta-D-glucan synthase subunit FKS1p T1933C mutant; how it was run: as §3
[24] = Inhibition of Candida albicans 5415 1,3-beta-D-glucan synthase subunit FKS1p T1933C mutant; how it was run: as §3
Candida albicans [25] = assay: Activity at Candida albicans 36082 1,3-beta-D-glucan synthase subunit FKS1p
How it was run: (§4)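 Glucan synthase from cells grown at 37°C with vigorous shaking to early stationary phase in YPD. Membrane enzyme enriched by product entrapment. Serial echinocandin dilutions; ANF controls held 1% DMSO. Reaction started by adding enzyme, run 60 min at 25°C in a filtration polymerization assay, stopped on ice. IC50 from a variable-slope sigmoidal fit; means of three repetitions on separate days.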

Candida albicans [26] = assay: Activity at Candida albicans 90028 1,3-beta-D-glucan synthase subunit FKS1p; how it was run: as §4
Candida albicans [27] = assay: Activity at Candida albicans 119 1,3-beta-D-glucan synthase subunit FKS1p T1921C mutant
How it was run: (§5)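 Product-entrapped 1,3-β-D-glucan synthase from cells grown in YPD at 37°C to early stationary phase. Wells held 50 mM HEPES pH 7.5, 10% glycerol, 1.5 mg/ml BSA, 25 mM KF, 1 mM EDTA, 25 μM GTP-γ-S, 1 μg enzyme and [3H]UDPG (0.015–2 mM). Reactions ran 60 min at 25°C. Vmax and Km came from Lineweaver-Burke plots, in triplicate.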

Candida albicans [28] = assay: Activity at Candida albicans 5415 1,3-beta-D-glucan synthase subunit FKS1p T1933C mutant; how it was run: as §5
Candida albicans [29] = assay: Activity at Candida albicans 89 1,3-beta-D-glucan synthase subunit FKS1p C1934A mutant; how it was run: as §5
Candida albicans [30] = assay: Activity at Candida albicans 121 1,3-beta-D-glucan synthase subunit FKS1p G4082A mutant; how it was run: as §5
Candida albicans [31] = assay: Activity at Candida albicans 194 1,3-beta-D-glucan synthase subunit FKS1p C1934T/G4082R mutant; how it was run: as §5

## CCCCCOc1ccc(-c2cc(-c3ccc(C(=O)N[C@H]4C[C@@H](O)[C@@H](O)NC(=O)[C@@H]5[C@@H](O)[C@@H](C)CN5C(=O)[C@H]([C@H](O)CC(N)=O)NC(=O)[C@H]([C@H](O)[C@@H](O)c5ccc(O)c(OS(=O)(=O)O)c5)NC(=O)[C@@H]5C[C@@H](O)CN5C(=O)[C@H]([C@@H](C)O)NC4=O)cc3)no2)cc1 [MICAFUNGIN] (X1-[Orn(4R-OH,5R-OH)]T[Hyp][hTyr(3S-OH,4S-OH,3'-OSO3H)][Gln(3R-OH)][Pro(3S-OH,4S-Me)]; lactam 1-C)
Candida albicans [1]
  MIC: 0.05 µg/mL (≈ 0.0394 µM)
Candida albicans [2]
  MIC: 0.03 µg/mL (≈ 0.0236 µM)
Candida albicans [3]
  MIC: 0.04 µg/mL (≈ 0.0315 µM)
Candida albicans [4]
  MIC: 0.03 µg/mL (≈ 0.0236 µM)
Candida albicans [5]
  MIC: 0.03 µg/mL (≈ 0.0236 µM)
Candida albicans [6]
  MIC: 0.5 µg/mL
Candida albicans [7]
  MIC: 8 µg/mL
Candida albicans [8]
  MIC: 1 µg/mL (≈ 0.787 µM)
Candida albicans [9]
  MIC: 16 µg/mL
Candida albicans [10]
  MIC: 16 µg/mL
Candida albicans [11]
  MIC: 4 µg/mL (≈ 3.15 µM)
Candida albicans [12]
  MIC: 4 µg/mL (≈ 3.15 µM)
Candida albicans [13]
  MIC: 8 µg/mL
Candida albicans [14]
  MIC: 8 µg/mL
Candida albicans [15]
  MIC: 4 µg/mL
Candida albicans [16]
  MIC: 0.83 µg/mL (≈ 0.653 µM)
Candida albicans [17]
  MIC: 2.67 µg/mL (≈ 2.1 µM)
Candida albicans [18]
  MIC: 4 µg/mL (≈ 3.15 µM)
[19]
  IC50: 0.0582 µg/mL (≈ 0.0458 µM)
  Ki: 0.02747 µg/mL (≈ 0.0216 µM)
[20]
  IC50: 0.05334 µg/mL (≈ 0.042 µM)
  Ki: 0.03452 µg/mL (≈ 0.0272 µM)
[21]
  IC50: 0.01472 µg/mL (≈ 0.0116 µM)
  Ki: 0.04187 µg/mL (≈ 0.033 µM)
[22]
  IC50: 1.441 µg/mL (≈ 1.13 µM)
  Ki: 4.40423 µg/mL (≈ 3.47 µM)
[23]
  IC50: 1.085 µg/mL (≈ 0.854 µM)
  Ki: 2.67363 µg/mL (≈ 2.1 µM)
[24]
  IC50: 1.254 µg/mL (≈ 0.987 µM)
  Ki: 2.75301 µg/mL (≈ 2.17 µM)
Candida albicans [25]
  Km: 89 µM
  Vmax: 5.87 nmol/min
Candida albicans [26]
  Km: 67 µM
  Vmax: 4.71 nmol/min
Candida albicans [27]
  Km: 54 µM
  Vmax: 2.54 nmol/min
Candida albicans [28]
  Km: 98 µM
  Vmax: 3.12 nmol/min
Candida albicans [29]
  Km: 61 µM
  Vmax: 2.51 nmol/min
Candida albicans [30]
  Km: 129 µM
  Vmax: 4.41 nmol/min
Candida albicans [31]
  Km: 61 µM
  Vmax: 5.81 nmol/min
